Data from ChEMBL document CHEMBL3351385, “Synthesis and preliminary mechanistic evaluation of 5-(p-tolyl)-1-(quinolin-2-yl)pyrazole-3-carboxylic acid amides with potent antiproliferative activity on human cancer cell lines” (Eur J Med Chem, 2014).
Active and inactive are the calls of the source. The calls are words filed in the database; no cut-off is given here.

Columns and labels:
[1] = biological target: Serine/threonine-protein kinase N2 (Homo sapiens) (UniProt Q16513); assay: Inhibition of PRK2 (unknown origin) assessed as remaining enzyme activity at 10 uM by radioactive [33P]-ATP filter binding assay
Sequence of Serine/threonine-protein kinase N2 (Homo sapiens) (Q16513 whole entry, looked up): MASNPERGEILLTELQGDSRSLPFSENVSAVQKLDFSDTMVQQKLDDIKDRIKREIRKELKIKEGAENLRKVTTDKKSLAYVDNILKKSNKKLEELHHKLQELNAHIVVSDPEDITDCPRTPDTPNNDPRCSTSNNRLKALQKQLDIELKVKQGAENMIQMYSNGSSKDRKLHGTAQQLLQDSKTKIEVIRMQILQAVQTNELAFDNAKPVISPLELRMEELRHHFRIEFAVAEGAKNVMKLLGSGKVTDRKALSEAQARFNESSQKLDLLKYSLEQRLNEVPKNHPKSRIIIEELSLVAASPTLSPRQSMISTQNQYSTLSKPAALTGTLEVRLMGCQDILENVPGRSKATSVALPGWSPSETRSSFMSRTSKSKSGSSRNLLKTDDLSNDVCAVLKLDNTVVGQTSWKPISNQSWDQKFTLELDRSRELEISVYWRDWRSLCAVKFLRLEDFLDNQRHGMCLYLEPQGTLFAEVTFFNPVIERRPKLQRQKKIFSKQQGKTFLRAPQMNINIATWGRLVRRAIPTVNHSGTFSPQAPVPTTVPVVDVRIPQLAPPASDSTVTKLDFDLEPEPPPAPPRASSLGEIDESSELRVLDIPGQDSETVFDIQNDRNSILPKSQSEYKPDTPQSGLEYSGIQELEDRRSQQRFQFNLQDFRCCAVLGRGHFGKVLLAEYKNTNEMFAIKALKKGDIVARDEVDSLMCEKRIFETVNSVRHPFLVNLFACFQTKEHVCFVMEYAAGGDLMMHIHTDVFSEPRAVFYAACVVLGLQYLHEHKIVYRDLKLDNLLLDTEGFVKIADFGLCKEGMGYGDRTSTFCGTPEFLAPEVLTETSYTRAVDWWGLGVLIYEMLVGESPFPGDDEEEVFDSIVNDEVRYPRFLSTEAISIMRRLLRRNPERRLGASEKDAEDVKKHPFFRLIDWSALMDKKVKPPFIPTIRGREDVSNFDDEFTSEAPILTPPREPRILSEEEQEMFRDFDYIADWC

[2] = biological target: Serine/threonine-protein kinase pim-1 (Homo sapiens) (UniProt P11309); assay: Inhibition of PIM1 (unknown origin) assessed as remaining enzyme activity at 10 uM by radioactive [33P]-ATP filter binding assay
[3] = biological target: Mitogen-activated protein kinase kinase kinase 11 (Homo sapiens) (UniProt Q16584); assay: Inhibition of MLK3 (unknown origin) assessed as remaining enzyme activity at 10 uM by radioactive [33P]-ATP filter binding assay
[4] = biological target: SRSF protein kinase 1 (Homo sapiens) (UniProt Q96SB4); assay: Inhibition of SRPK1 (unknown origin) assessed as remaining enzyme activity at 10 uM by radioactive [33P]-ATP filter binding assay
[5] = biological target: Mitogen-activated protein kinase 15 (Homo sapiens) (UniProt Q8TD08); assay: Inhibition of ERK8 (unknown origin) assessed as remaining enzyme activity at 10 uM by radioactive [33P]-ATP filter binding assay
Sequence of Mitogen-activated protein kinase 15 (Homo sapiens) (Q8TD08 whole entry): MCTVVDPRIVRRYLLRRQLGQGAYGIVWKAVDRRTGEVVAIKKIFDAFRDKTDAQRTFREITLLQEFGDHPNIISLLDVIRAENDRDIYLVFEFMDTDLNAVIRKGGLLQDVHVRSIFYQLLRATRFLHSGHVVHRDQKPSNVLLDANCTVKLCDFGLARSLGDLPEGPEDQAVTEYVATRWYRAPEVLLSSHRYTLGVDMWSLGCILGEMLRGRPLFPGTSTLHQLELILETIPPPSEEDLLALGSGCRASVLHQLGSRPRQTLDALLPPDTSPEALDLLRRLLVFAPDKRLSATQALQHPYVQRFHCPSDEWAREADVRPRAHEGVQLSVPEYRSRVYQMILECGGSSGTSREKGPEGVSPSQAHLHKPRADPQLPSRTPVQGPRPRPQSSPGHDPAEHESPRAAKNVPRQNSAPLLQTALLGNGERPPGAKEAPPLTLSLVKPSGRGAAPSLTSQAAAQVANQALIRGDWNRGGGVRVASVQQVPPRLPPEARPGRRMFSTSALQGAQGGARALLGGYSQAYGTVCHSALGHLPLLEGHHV
Outline: (§1)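 A single 10 µM concentration was tested across a 140-kinase panel. Activity was measured by a radioactive 33P-ATP filter-binding assay run at the International Center for Kinase Profiling, University of Dundee.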

[6] = biological target: Homeodomain-interacting protein kinase 3 (Homo sapiens) (UniProt Q9H422); assay: Inhibition of HIPK3 (unknown origin) assessed as remaining enzyme activity at 10 uM by radioactive [33P]-ATP filter binding assay
[7] = biological target: Serine/threonine-protein kinase TBK1 (Homo sapiens) (UniProt Q9UHD2); assay: Inhibition of TBK1 (unknown origin) assessed as remaining enzyme activity at 10 uM by radioactive [33P]-ATP filter binding assay
[8] = biological target: Serine/threonine-protein kinase 24 (Homo sapiens) (UniProt Q9Y6E0); assay: Inhibition of MST3 (unknown origin) assessed as remaining enzyme activity at 10 uM by radioactive [33P]-ATP filter binding assay
[9] = biological target: Serine/threonine-protein kinase STK11 (Homo sapiens) (UniProt Q15831); assay: Inhibition of LKB1 (unknown origin) assessed as remaining enzyme activity at 10 uM by radioactive [33P]-ATP filter binding assay
[10] = biological target: Dual specificity mitogen-activated protein kinase kinase 2 (Homo sapiens) (UniProt P36507); assay: Inhibition of MKK2 (unknown origin) assessed as remaining enzyme activity at 10 uM by radioactive [33P]-ATP filter binding assay
Sequence of Dual specificity mitogen-activated protein kinase kinase 2 (Homo sapiens) (P36507 whole entry, the tested form may be a part): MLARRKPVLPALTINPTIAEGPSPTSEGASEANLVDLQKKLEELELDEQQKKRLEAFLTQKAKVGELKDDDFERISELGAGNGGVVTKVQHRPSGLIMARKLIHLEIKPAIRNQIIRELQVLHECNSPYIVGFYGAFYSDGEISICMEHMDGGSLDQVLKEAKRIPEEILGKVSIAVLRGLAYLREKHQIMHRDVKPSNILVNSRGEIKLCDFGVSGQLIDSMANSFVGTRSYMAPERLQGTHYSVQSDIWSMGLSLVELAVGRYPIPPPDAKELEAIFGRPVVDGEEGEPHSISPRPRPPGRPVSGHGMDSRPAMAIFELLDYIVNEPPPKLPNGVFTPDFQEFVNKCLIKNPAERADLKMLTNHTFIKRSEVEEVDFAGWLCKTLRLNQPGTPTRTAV

Huh-7 [11] = assay: Induction of cell death in human HuH7 cells assessed as DNA fragmentation at cytotoxic IC50 level after 72 hrs by Hoechst 33258 staining based […]; assay type: functional
Outline: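 Cells were washed in cold PBS, fixed 10 min in cold methanol and stained with Hoechst 33258 at 3 µg/mL for 5 min in the dark. Nuclear condensation and fragmentation were examined by fluorescence microscopy at 40×.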

[12] = biological target: Serine/threonine-protein kinase SIK3 (Homo sapiens) (UniProt Q9Y2K2); assay: Inhibition of SIK3 (unknown origin) assessed as remaining enzyme activity at 10 uM by radioactive [33P]-ATP filter binding assay
[13] = biological target: Vascular endothelial growth factor receptor (Homo sapiens) (UniProt P17948+P35916+P35968); assay: Inhibition of VEGFR (unknown origin) assessed as remaining enzyme activity at 10 uM by radioactive [33P]-ATP filter binding assay; assay type: protein assay
[14] = biological target: MAP kinase-activated protein kinase 2 (Homo sapiens) (UniProt P49137); assay: Inhibition of MAPKAPK2 (unknown origin) assessed as remaining enzyme activity at 10 uM by radioactive [33P]-ATP filter binding assay
[15] = biological target: Serine/threonine-protein kinase BRSK1 (Homo sapiens) (UniProt Q8TDC3); assay: Inhibition of BRSK1 (unknown origin) assessed as remaining enzyme activity at 10 uM by radioactive [33P]-ATP filter binding assay; outline: as §1
Sequence of Serine/threonine-protein kinase BRSK1 (Homo sapiens) (Q8TDC3 whole entry, canonical isoform): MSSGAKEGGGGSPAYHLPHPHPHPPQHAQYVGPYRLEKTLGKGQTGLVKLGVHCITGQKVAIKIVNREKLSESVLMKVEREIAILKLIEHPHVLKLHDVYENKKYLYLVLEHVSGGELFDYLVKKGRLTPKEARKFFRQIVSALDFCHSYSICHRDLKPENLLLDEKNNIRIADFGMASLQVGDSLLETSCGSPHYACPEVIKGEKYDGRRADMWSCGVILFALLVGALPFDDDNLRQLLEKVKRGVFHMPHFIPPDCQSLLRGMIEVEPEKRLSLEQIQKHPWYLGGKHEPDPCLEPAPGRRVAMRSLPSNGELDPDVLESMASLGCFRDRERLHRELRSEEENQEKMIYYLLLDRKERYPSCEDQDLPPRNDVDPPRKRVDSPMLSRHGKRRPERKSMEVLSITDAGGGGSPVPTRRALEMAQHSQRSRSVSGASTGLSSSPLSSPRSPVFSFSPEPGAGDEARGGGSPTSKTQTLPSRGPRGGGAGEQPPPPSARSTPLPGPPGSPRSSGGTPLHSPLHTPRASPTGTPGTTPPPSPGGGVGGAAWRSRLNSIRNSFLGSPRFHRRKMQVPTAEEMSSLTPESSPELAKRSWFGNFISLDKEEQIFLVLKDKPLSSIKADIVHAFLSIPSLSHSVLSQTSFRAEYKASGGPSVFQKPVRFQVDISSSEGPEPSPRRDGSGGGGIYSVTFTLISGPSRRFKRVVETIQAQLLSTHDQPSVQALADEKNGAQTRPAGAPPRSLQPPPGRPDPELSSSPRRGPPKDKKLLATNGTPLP

[16] = biological target: Casein kinase I isoform delta (Homo sapiens) (UniProt P48730); assay: Inhibition of CK1delta (unknown origin) assessed as remaining enzyme activity at 10 uM by radioactive [33P]-ATP filter binding assay; outline: as §1
Sequence of Casein kinase I isoform delta (Homo sapiens) (P48730 whole entry, looked up, canonical isoform): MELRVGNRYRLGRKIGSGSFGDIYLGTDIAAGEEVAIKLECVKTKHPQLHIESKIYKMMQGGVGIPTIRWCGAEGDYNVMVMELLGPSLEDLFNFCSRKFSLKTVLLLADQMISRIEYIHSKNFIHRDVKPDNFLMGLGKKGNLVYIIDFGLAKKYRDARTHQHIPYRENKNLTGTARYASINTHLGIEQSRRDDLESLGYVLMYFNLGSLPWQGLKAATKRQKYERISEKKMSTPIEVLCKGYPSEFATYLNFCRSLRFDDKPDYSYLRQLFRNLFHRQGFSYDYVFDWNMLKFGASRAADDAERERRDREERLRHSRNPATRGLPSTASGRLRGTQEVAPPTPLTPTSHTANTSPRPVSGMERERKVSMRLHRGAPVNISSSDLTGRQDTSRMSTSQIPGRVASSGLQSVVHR

[17] = biological target: Death-associated protein kinase 1 (Homo sapiens) (UniProt P53355); assay: Inhibition of DAPK1 (unknown origin) assessed as remaining enzyme activity at 10 uM by radioactive [33P]-ATP filter binding assay; outline: as §1
[18] = biological target: Tyrosine-protein kinase ABL1 (Homo sapiens) (UniProt P00519); assay: Inhibition of ABL (unknown origin) assessed as remaining enzyme activity at 10 uM by radioactive [33P]-ATP filter binding assay; outline: as §1
[19] = biological target: Dual specificity mitogen-activated protein kinase kinase 1 (Homo sapiens) (UniProt Q02750); assay: Inhibition of MKK1 (unknown origin) assessed as remaining enzyme activity at 10 uM by radioactive [33P]-ATP filter binding assay
Sequence of Dual specificity mitogen-activated protein kinase kinase 1 (Homo sapiens) (Q02750 whole entry): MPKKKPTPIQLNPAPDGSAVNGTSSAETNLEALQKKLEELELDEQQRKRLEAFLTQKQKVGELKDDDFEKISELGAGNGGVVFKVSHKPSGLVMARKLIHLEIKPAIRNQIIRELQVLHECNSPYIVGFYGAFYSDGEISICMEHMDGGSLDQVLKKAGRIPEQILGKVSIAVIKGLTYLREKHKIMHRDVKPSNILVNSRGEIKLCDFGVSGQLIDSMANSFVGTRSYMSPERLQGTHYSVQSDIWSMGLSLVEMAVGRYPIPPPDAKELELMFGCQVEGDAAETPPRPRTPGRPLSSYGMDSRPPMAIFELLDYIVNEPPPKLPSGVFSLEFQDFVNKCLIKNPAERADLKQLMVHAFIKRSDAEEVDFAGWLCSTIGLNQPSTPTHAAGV

[20] = biological target: Mitogen-activated protein kinase 11 (Homo sapiens) (UniProt Q15759); assay: Inhibition of p38beta (unknown origin) assessed as remaining enzyme activity at 10 uM by radioactive [33P]-ATP filter binding assay
Huh-7 [21] = assay: Induction of autophagy in human HuH7 cells assessed as increase in LC3-2 formation at cytotoxic IC50 level after 72 hrs by Western blotting method; assay type: functional, cell-based
[22] = biological target: MAP kinase-activated protein kinase 3 (Homo sapiens) (UniProt Q16644); assay: Inhibition of MAPKAPK3 (unknown origin) assessed as remaining enzyme activity at 10 uM by radioactive [33P]-ATP filter binding assay
[23] = biological target: Ribosomal protein S6 kinase alpha-5 (Homo sapiens) (UniProt O75582); assay: Inhibition of MSK1 (unknown origin) assessed as remaining enzyme activity at 10 uM by radioactive [33P]-ATP filter binding assay
[24] = biological target: Mitogen-activated protein kinase kinase kinase 5 (Homo sapiens) (UniProt Q99683); assay: Inhibition of ASK1 (unknown origin) assessed as remaining enzyme activity at 10 uM by radioactive [33P]-ATP filter binding assay; outline: as §1
[25] = biological target: Insulin-like growth factor 1 receptor (Homo sapiens) (UniProt P08069); assay: Inhibition of IGF1R (unknown origin) assessed as remaining enzyme activity at 10 uM by radioactive [33P]-ATP filter binding assay
Sequence of Insulin-like growth factor 1 receptor (Homo sapiens) (P08069 31-736 limits assumed): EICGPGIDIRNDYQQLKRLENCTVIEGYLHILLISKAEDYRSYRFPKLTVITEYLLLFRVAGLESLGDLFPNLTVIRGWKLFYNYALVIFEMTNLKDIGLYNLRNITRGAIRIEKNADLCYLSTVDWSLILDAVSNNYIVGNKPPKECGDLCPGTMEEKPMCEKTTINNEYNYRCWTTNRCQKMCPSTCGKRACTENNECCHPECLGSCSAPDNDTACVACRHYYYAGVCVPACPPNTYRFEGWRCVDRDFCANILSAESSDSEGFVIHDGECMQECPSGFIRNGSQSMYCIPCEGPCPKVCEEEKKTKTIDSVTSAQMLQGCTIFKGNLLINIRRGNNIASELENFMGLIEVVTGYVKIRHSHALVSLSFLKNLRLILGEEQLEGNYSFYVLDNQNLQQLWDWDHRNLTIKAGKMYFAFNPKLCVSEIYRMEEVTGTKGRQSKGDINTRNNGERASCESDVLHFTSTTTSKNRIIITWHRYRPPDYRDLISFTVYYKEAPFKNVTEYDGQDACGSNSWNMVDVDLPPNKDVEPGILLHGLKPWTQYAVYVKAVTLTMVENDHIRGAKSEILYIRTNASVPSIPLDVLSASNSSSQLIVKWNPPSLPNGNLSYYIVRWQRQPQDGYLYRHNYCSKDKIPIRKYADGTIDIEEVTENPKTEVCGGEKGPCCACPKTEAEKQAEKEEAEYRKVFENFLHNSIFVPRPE
Sequence of Insulin-like growth factor 1 receptor (Homo sapiens) (P08069 741-1367 limits assumed): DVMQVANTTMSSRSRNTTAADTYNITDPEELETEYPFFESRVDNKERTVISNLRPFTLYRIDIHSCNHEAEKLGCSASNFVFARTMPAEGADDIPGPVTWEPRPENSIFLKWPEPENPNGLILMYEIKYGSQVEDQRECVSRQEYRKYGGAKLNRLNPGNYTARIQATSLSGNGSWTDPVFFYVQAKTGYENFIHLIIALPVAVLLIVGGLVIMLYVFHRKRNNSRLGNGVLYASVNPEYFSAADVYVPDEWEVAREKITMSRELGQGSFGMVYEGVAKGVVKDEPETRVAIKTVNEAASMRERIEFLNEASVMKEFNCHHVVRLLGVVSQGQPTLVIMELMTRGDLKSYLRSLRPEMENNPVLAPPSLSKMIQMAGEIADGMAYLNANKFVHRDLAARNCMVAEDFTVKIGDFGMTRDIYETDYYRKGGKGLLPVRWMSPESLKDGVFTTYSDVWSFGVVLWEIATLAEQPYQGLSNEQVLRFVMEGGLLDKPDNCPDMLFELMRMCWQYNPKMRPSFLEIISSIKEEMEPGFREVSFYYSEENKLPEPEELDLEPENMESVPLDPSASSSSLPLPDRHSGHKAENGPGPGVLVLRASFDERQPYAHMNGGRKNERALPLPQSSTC

[26] = biological target: Ephrin type-A receptor 2 (Homo sapiens) (UniProt P29317); assay: Inhibition of EPHA2 (unknown origin) assessed as remaining enzyme activity at 10 uM by radioactive [33P]-ATP filter binding assay; outline: as §1
[27] = biological target: Serine/threonine-protein kinase PAK 4 (Homo sapiens) (UniProt O96013); assay: Inhibition of PAK4 (unknown origin) assessed as remaining enzyme activity at 10 uM by radioactive [33P]-ATP filter binding assay
[28] = biological target: Mitogen-activated protein kinase kinase kinase 7, TAK1 (Homo sapiens) (UniProt O43318); assay: Inhibition of TAK1 (unknown origin) assessed as remaining enzyme activity at 10 uM by radioactive [33P]-ATP filter binding assay
[29] = biological target: Ephrin type-B receptor 2 (Homo sapiens) (UniProt P29323); assay: Inhibition of EPHB2 (unknown origin) assessed as remaining enzyme activity at 10 uM by radioactive [33P]-ATP filter binding assay; outline: as §1

- Activity [1]: 98%
- Activity [2]: 118%
- Activity [3]: 76%
- Activity [4]: 104%
- Activity [6]: 100%
- Activity [7]: 93%
- Activity [8]: 106%
- Activity [9]: 115%
- Activity [10]: 94%
- Activity [12]: 81%
- Activity [13]: 92%
- Activity [14]: 84%
- Activity [15]: 108%
- Activity [16]: 96%
- Activity [18]: 84%
- Activity [19]: 95%
- Activity [20]: 107%
- Activity [22]: 94%
- Activity [23]: 89%
- Activity [24]: 97%
- Activity [25]: 98%
- Activity [26]: 111%
- Activity [27]: 105%
- Activity [28]: 91%
- Activity [29]: 114%
SMILES: Cc1ccc(-c2cc(C(=O)Nc3ccnc(Cl)c3)nn2-c2ccc3ccccc3n2)cc1
- Activity [5]: 106%
- Activity (Huh-7 [11]): Active
- Activity [17]: 112%
- Activity (Huh-7 [21]): inactive
